From ChEMBL document CHEMBL1240327, “Small molecules enhance autophagy and reduce toxicity in Huntington's disease models” (Nat Chem Biol, 2007)
Active and inactive are the calls of the source. The rule behind the calls is not given here.

How the values were obtained:
Saccharomyces bayanus [1] = assay: Inhibition of rapamycin-mediated cytostatic effect in Saccharomyces bayanus after 48 to 96 hrs; type: functional
Saccharomyces cerevisiae [2] = assay: Inhibition of 50 nM rapamycin-mediated cytostatic effect in yeast BY4742 after 48 to 96 hrs; type: functional, organism-based
Saccharomyces mikatae [3] = assay: Inhibition of rapamycin-mediated cytostatic effect in Saccharomyces mikatae after 48 to 96 hrs; type: functional
Saccharomyces cerevisiae [4] = assay: Inhibition of rapamycin-mediated cytostatic effect in yeast RM11-1a after 48 to 96 hrs; type: functional
Saccharomyces paradoxus [5] = assay: Inhibition of rapamycin-mediated cytostatic effect in Saccharomyces paradoxus after 48 to 96 hrs; type: functional
COS-7 [6] = assay: Effect on ATg6 level in african green monkey COS7 cells at 43 uM after 24 hrs by immunoblotting; type: functional, cell-based; conditions: Chlorocebus aethiops
HeLa [7] = assay: Inhibition of proteasome activity in human HeLa cells assessed as induction of ubiquitinG76V-EGFP reporter level at 43 uM after 24 hrs by immunoblotting
PC-12 [8] = assay: Enhancement of rapamycin-induced clearance of alpha-synuclein A53T mutant protein in rat PC12 cells at 43 uM after 8 hrs by immunoblotting; type: functional, cell-based
How it was run: (§1)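 Inducible PC12 A53T α-synuclein line (1 μg/ml doxycycline, 48 h, then switched off). Compound given alone or with 0.2 μM rapamycin over an 8 h switch-off period. Read-out is anti-HA immunoblot with densitometry relative to actin, n=3, control as 100 %.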

Saccharomyces paradoxus [9] = assay: Enhancement of rapamycin-mediated cytostatic effect in Saccharomyces paradoxus after 48 to 96 hrs; type: functional
PC-12 [10] = assay: Enhancement of autophagy in rat PC12 cells assessed as decrease in alpha-synuclein A53T mutant level at 47 uM by immunoblotting; type: functional, cell-based
How it was run: (§2)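 Stable PC12 line with doxycycline-inducible HA-tagged A53T α-synuclein; induced with 1 μg/ml doxycycline for 48 h, then doxycycline removed. Compounds added during the 24 h switch-off period, from 5 mg ml⁻¹ DMSO stock diluted 1:20000, 1:4000 or 1:400. HA immunoblot, densitometry relative to actin; control set to 100 %; three independent experiments, factorial ANOVA.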

HeLa [11] = assay: Increase in MAP1LC3 level in bafilomycin A1-treated human HeLa cells at 43 uM treated fro 24 hrs before bafilomycin A1 challenge by immunoblotting analysis; type: functional, cell-based
How it was run: (§3)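 HeLa cells stably expressing EGFP-LC3 were pretreated with compound for 24 h, then given 200 nM bafilomycin A1 for 4 h. EGFP-LC3-II was measured by anti-EGFP immunoblot with densitometry relative to actin, from three independent experiments.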

Saccharomyces bayanus [12] = assay: Enhancement of rapamycin-mediated cytostatic effect in Saccharomyces bayanus after 48 to 96 hrs; type: functional
Drosophila melanogaster [13] = assay: Neuroprotective activity in Drosophila melanogaster Huntington's disease model harboring huntington protein mutant assessed as protection against neurodegeneration at 200 uM; type: functional, organism-based
COS-7 [14] = assay: Effect on ATg7 level in african green monkey COS7 cells at 43 uM after 24 hrs by immunoblotting; type: functional, cell-based; conditions: Chlorocebus aethiops
Drosophila melanogaster [15] = assay: Toxicity against Drosophila melanogaster Huntington's disease model at 200 uM; type: organism-based; conditions: in vivo
[16] = Cytotoxicity against african green monkey COS7 cells at 43 uM after 24 hrs by FACS analysis; type: cell-based; conditions: chlorocebus aethiops, cos-7, 24 h
PC-12 [17] = assay: Enhancement of autophagy in rat PC12 cells assessed as decrease in alpha-synuclein A53T mutant level at 5 mg/ml by densitometry; type: functional, cell-based; how it was run: as §2
COS-7 [18] = assay: Effect on ATg12 level in african green monkey COS7 cells at 43 uM after 24 hrs by immunoblotting; type: functional, cell-based; conditions: Chlorocebus aethiops
[19] = biological target: Serine/threonine-protein kinase mTOR (Homo sapiens) (UniProt P42345); assay: Inhibition of mTOR phosphorylation expressed in african green monkey COS7 cells at 43 uM by Western blot analysis; type: cell-based; conditions: COS-7
HeLa [20] = assay: Induction of autophagy in human HeLa cells harboring MAP1LC3 gene at 43 uM after 24 hrs by DAPI staining-based fluorescence microscopy; type: functional, cell-based
How it was run: (§4)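 Stable EGFP-LC3 HeLa cells treated 24 h. EGFP-positive autophagic vesicles were imaged by confocal microscopy with DAPI nuclear counterstain.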

Saccharomyces cerevisiae [21] = assay: Enhancement of rapamycin-mediated cytostatic effect in yeast RM11-1a after 48 to 96 hrs; type: functional
COS-7 [22] = assay: Increase in conjugated Atg12-Atg5 level in african green monkey COS7 cells at 43 uM after 24 hrs by immunoblotting; type: functional, cell-based; conditions: Chlorocebus aethiops
[23] = biological target: Huntingtin (Mus musculus) (UniProt P42859); assay: Inhibition of EGFP-tagged huntingtin aggregation in Atg5-deficient MEF at 47 uM after 48 hrs by Western blot analysis
[24] = biological target: Huntingtin (Mus musculus) (UniProt P42859); assay: Inhibition of EGFP-tagged huntingtin aggregation in MEF harboring Atg5 gene at 47 uM after 48 hrs by Western blot analysis
[25] = biological target: Huntingtin (Homo sapiens) (UniProt P42858); assay: Inhibition of EGFP-tagged huntingtin expressed in african green monkey COS7 cells assessed as protection against protein-induced cell death at 43 uM after 48 hrs […]; type: cell-based; conditions: COS-7
How it was run: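 COS-7 cells transfected 4 h with EGFP-tagged huntingtin exon 1 (74 polyQ), then treated for 48 h. About 200 EGFP-positive cells were scored by fluorescence microscopy for aggregates; DAPI-stained nuclei with apoptotic morphology were counted as dead. Triplicate, scorer blinded. Results given as odds ratios vs DMSO (set to 1) with 95 % CI by logistic regression.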

COS-7 [26] = assay: Effect on ATg5 level in african green monkey COS7 cells at 43 uM after 24 hrs by immunoblotting; type: functional, cell-based; conditions: Chlorocebus aethiops
[27] = biological target: Huntingtin (Homo sapiens) (UniProt P42858); assay: Inhibition of EGFP-tagged huntingtin aggregation expressed in african green monkey COS7 cells at 43 uM after 24 hrs by […] in presence of 0.2 uM rapamycin; type: cell-based; conditions: COS-7
Saccharomyces mikatae [28] = assay: Enhancement of rapamycin-mediated cytostatic effect in Saccharomyces mikatae after 48 to 96 hrs; type: functional
Saccharomyces cerevisiae [29] = assay: Enhancement of 20 nM rapamycin-mediated cytostatic effect in yeast BY4742 after 48 to 96 hrs; type: functional, organism-based
PC-12 [30] = assay: Enhancement of autophagy in rat PC12 cells assessed as decrease in alpha-synuclein A53T mutant level at 43 uM by immunoblotting; type: functional, cell-based; how it was run: as §2
[31] = biological target: Huntingtin (Homo sapiens) (UniProt P42858); assay: Inhibition of EGFP-tagged huntingtin aggregation expressed in african green monkey COS7 cells at 43 uM after 48 hrs by […]; type: cell-based; conditions: COS-7
[32] = biological target: Huntingtin (Mus musculus) (UniProt P42859); assay: Inhibition of EGFP-tagged huntingtin aggregation in Atg5-deficient MEF at 43 uM after 48 hrs by […]
[33] = biological target: Huntingtin (Mus musculus) (UniProt P42859); assay: Inhibition of EGFP-tagged huntingtin aggregation in MEF harboring Atg5 gene at 43 uM after 48 hrs by Western blot analysis
[34] = biological target: Serine/threonine-protein kinase mTOR (Homo sapiens) (UniProt P42345); assay: Inhibition of mTOR phosphorylation expressed in african green monkey COS7 cells at 47 uM by Western blot analysis; type: cell-based; conditions: COS-7
COS-7 [35] = assay: Effect on ATg7 level in african green monkey COS7 cells at 47 uM after 24 hrs by immunoblotting; type: functional, cell-based; conditions: Chlorocebus aethiops
COS-7 [36] = assay: Effect on ATg5 level in african green monkey COS7 cells at 47 uM after 24 hrs by immunoblotting; type: functional, cell-based; conditions: Chlorocebus aethiops
COS-7 [37] = assay: Effect on ATg12 level in african green monkey COS7 cells at 47 uM after 24 hrs by immunoblotting; type: functional, cell-based; conditions: Chlorocebus aethiops
COS-7 [38] = assay: Effect on ATg6 level in african green monkey COS7 cells at 47 uM after 24 hrs by immunoblotting; type: functional, cell-based; conditions: Chlorocebus aethiops
Drosophila melanogaster [39] = assay: Toxicity against Drosophila melanogaster Huntington's disease model at 100 uM; type: organism-based; conditions: in vivo
[40] = biological target: Huntingtin (Homo sapiens) (UniProt P42858); assay: Inhibition of EGFP-tagged huntingtin aggregation expressed in african green monkey COS7 cells at 47 uM after 48 hrs by […]; type: cell-based; conditions: COS-7
HeLa [41] = assay: Induction of autophagy in human HeLa cells harboring MAP1LC3 gene at 47 uM after 24 hrs by DAPI staining-based fluorescence microscopy; type: functional, cell-based; how it was run: as §4
[42] = Cytotoxicity against african green monkey COS7 cells at 47 uM after 24 hrs by FACS analysis; type: cell-based; conditions: chlorocebus aethiops, cos-7, 24 h
COS-7 [43] = assay: Increase in conjugated Atg12-Atg5 level in african green monkey COS7 cells at 47 uM after 24 hrs by immunoblotting; type: functional, cell-based; conditions: Chlorocebus aethiops
HeLa [44] = assay: Inhibition of proteasome activity in human HeLa cells assessed as induction of ubiquitinG76V-EGFP reporter level at 47 uM after 24 hrs by immunoblotting
Drosophila melanogaster [45] = assay: Neuroprotective activity in Drosophila melanogaster Huntington's disease model harboring huntington protein mutant assessed as protection against neurodegeneration at 100 uM; type: functional, organism-based
[46] = biological target: Huntingtin (Homo sapiens) (UniProt P42858); assay: Inhibition of EGFP-tagged huntingtin expressed in african green monkey COS7 cells assessed as protection against protein-induced cell death at 47 uM after 48 hrs by Western blot analysis; type: cell-based; conditions: COS-7
HeLa [47] = assay: Increase in MAP1LC3 level in bafilomycin A1-treated human HeLa cells at 47 uM treated fro 24 hrs before bafilomycin A1 challenge by immunoblotting analysis; type: functional, cell-based; how it was run: as §3
PC-12 [48] = assay: Enhancement of rapamycin-induced clearance of alpha-synuclein A53T mutant protein in rat PC12 cells at 47 uM after 8 hrs by immunoblotting; type: functional, cell-based; how it was run: as §1
[49] = biological target: Huntingtin (Homo sapiens) (UniProt P42858); assay: Inhibition of EGFP-tagged huntingtin aggregation expressed in african green monkey COS7 cells at 47 uM after 24 hrs by […] in presence of 0.2 uM rapamycin; type: cell-based; conditions: COS-7

Chain of Huntingtin (Homo sapiens) (P42858 whole entry): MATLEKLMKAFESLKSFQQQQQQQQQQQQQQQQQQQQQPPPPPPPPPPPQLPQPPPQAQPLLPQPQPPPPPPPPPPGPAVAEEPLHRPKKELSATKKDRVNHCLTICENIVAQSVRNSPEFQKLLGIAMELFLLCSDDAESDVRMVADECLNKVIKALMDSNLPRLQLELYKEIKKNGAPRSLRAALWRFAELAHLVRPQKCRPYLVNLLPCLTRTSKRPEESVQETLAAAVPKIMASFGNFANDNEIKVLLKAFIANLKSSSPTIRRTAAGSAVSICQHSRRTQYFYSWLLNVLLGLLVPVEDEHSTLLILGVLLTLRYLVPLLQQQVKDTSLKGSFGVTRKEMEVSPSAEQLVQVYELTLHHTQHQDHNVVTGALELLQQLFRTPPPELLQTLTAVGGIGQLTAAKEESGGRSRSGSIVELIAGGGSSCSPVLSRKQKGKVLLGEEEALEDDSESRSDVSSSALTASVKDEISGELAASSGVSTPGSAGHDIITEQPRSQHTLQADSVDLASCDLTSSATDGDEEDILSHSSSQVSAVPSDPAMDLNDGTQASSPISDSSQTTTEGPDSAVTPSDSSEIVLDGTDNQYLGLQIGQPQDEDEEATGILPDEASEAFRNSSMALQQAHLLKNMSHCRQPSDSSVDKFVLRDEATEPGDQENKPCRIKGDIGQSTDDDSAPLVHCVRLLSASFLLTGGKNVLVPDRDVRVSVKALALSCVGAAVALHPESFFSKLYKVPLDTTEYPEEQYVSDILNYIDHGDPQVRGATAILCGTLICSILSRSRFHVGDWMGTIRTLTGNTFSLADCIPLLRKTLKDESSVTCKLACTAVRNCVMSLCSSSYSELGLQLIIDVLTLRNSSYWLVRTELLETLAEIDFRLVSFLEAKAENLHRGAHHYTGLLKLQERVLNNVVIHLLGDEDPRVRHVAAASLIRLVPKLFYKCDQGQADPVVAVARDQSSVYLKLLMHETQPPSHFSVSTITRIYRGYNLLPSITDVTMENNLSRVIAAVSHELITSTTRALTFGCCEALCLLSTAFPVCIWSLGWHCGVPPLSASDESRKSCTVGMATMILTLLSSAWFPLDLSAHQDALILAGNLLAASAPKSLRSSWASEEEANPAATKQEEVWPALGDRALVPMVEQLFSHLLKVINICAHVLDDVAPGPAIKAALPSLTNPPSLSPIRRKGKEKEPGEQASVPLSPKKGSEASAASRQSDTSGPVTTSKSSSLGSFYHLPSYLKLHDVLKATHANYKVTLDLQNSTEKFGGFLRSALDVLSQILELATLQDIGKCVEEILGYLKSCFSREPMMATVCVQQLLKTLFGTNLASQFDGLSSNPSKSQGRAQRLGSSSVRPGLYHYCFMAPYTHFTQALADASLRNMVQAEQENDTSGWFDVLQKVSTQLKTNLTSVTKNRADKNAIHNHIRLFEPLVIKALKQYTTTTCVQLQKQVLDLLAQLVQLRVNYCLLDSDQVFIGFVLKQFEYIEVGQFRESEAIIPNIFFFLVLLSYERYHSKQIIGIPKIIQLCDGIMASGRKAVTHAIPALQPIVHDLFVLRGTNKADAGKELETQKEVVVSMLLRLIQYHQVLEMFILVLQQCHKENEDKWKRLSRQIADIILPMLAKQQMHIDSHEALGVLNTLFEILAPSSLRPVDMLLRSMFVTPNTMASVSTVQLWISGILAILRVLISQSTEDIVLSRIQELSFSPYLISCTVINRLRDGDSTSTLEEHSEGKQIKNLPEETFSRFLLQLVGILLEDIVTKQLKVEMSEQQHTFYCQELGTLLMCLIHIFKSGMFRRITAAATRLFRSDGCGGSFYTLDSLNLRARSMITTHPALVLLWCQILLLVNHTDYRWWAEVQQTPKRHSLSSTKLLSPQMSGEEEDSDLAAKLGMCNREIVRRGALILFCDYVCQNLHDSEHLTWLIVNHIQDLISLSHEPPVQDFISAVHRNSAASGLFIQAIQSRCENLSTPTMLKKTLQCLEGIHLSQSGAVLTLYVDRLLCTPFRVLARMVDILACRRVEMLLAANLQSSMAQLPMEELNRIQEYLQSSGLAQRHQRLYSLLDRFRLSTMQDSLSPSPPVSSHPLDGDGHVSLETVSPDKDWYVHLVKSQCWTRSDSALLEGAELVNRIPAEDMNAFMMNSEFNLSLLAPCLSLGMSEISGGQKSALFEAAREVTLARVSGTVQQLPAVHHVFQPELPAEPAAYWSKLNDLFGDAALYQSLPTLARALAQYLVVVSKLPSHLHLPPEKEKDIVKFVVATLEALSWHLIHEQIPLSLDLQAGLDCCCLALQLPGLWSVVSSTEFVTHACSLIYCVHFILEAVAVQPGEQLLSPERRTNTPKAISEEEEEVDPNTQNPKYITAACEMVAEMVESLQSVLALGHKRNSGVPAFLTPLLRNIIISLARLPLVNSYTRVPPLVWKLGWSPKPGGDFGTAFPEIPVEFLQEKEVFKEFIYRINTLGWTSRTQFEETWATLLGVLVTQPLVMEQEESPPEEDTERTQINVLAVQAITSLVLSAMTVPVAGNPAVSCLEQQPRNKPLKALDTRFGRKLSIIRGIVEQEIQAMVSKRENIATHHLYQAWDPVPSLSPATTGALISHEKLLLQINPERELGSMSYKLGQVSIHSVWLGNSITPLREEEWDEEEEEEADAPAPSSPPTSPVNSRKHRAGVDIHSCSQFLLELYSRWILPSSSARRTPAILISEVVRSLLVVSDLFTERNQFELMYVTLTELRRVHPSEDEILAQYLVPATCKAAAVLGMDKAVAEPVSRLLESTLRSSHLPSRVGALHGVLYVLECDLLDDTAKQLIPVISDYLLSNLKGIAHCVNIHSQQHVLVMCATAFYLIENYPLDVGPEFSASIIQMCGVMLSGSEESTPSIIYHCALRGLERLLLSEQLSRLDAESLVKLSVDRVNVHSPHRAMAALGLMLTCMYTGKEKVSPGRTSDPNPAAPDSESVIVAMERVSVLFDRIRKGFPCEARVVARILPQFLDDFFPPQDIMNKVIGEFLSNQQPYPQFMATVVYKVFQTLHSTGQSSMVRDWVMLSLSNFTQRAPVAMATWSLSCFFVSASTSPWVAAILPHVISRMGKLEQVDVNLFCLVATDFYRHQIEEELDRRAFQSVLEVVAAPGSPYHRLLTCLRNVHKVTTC

For O=C1C(Nc2ccccc2)=CC(=O)c2ncccc21, the inhibition (Saccharomyces bayanus [1]) was “Active”, the EC50 (Saccharomyces cerevisiae [2]) was 10.4 µM and the inhibition (Saccharomyces mikatae [3]) was “Active”. For the same compound, the inhibition (Saccharomyces cerevisiae [4]) was “Active” and the inhibition (Saccharomyces paradoxus [5]) was “Active”.

With C/C(=C/C(=O)c1ccc(Cl)cc1)Nc1cccc(O)c1 the Activity (COS-7 [6]) was “inactive”, the inhibition (HeLa [7]) was “inactive” and the Activity (PC-12 [8]) was “Active”. For the same compound, the Activity (Saccharomyces paradoxus [9]) was “Active”, the Activity (PC-12 [10]) was “Active” and the Activity (HeLa [11]) was “Active”. The Activity (Saccharomyces bayanus [12]) was “Active”, the Activity (Drosophila melanogaster [13]) was “Active” and the Activity (COS-7 [14]) was “inactive”. For the same compound, the Activity (Drosophila melanogaster [15]) was “Non-toxic”, the Activity [16] was “Non-toxic” and the Activity (PC-12 [17]) was “Active”. For the same compound, the Activity (COS-7 [18]) was “inactive”, the inhibition [19] was “inactive” and the Activity (HeLa [20]) was “Active”. The Activity (Saccharomyces cerevisiae [21]) was “Active”, the Activity (COS-7 [22]) was “inactive” and the inhibition [23] was “inactive”. The inhibition [24] was “inactive”, the inhibition [25] was “Active” and the Activity (COS-7 [26]) was “inactive”. For the same compound, the inhibition [27] was “Active”, the Activity (Saccharomyces mikatae [28]) was “Active” and the EC50 (Saccharomyces cerevisiae [29]) was 17.4 µM. For the same compound, the Activity (PC-12 [30]) was “Active”, the inhibition [31] was “Active” and the inhibition [32] was “Active”. For the same compound, the inhibition [33] was “Active”.

For C=CCNc1ncnc2ccc(Br)cc12, the Activity (Saccharomyces paradoxus [9]) was “Active”, the inhibition [34] was “inactive” and the Activity (PC-12 [10]) was “Active”. The Activity (Saccharomyces bayanus [12]) was “Active”, the Activity (COS-7 [35]) was “inactive” and the Activity (COS-7 [36]) was “inactive”. For the same compound, the Activity (COS-7 [37]) was “inactive”, the Activity (COS-7 [38]) was “inactive” and the Activity (Drosophila melanogaster [39]) was “Non-toxic”. For the same compound, the Activity (PC-12 [17]) was “Active”, the inhibition [40] was “Active” and the Activity (HeLa [41]) was “Active”. For the same compound, the Activity [42] was “Non-toxic”, the Activity (Saccharomyces cerevisiae [21]) was “Active” and the Activity (COS-7 [43]) was “inactive”. For the same compound, the inhibition [23] was “inactive”, the inhibition (HeLa [44]) was “inactive” and the Activity (Drosophila melanogaster [45]) was “Active”. The inhibition [46] was “Active”, the Activity (HeLa [47]) was “Active” and the inhibition [24] was “inactive”. The Activity (Saccharomyces mikatae [28]) was “Active”, the EC50 (Saccharomyces cerevisiae [29]) was over 50 µM and the Activity (PC-12 [30]) was “Active”. For the same compound, the Activity (PC-12 [48]) was “Active” and the inhibition [49] was “Active”.
